# In ChEMBL document CHEMBL6087468, “TKK130 is a 3-Hydroxy-Propanamidine (HPA) with Potent Antimalarial In Vivo Activity and a High Barrier to Resistance” (J Med Chem, 2025):
# Calls of active or inactive are those of the source. The calls are words filed in the database; no cut-off is given here.
# Legend:
# [1] = tested on: Plasmodium falciparum; test: Induction of resistance development in Plasmodium falciparum Dd2 Pol delta at 2 x 10^7 initial inoculum per flask measured on day 16 by single-step selection assay; type: functional, organism-based
# [2] = tested on: Plasmodium falciparum; test: Antimalarial activity against […] wild type Plasmodium falciparum NF54 assessed as inhibition of parasite growth incubated for 48 hrs by [3H]hypoxanthine incorporation assay; type: functional, organism-based
# [3] = Cytotoxicity against human HEK293 cells assessed as cell viability measured after 24 hrs by neutral red assay; type: toxicity, cell-based
# [4] = tested on: Plasmodium falciparum; test: Antimalarial activity against chloroquine, sulfadoxine, and pyrimethamine-resistant Plasmodium falciparum Dd2 infected in erythrocytes measured after 3 days by HRP2-ELISA analysis; type: functional, organism-based; conditions: Dd2, Erythrocyte, 72 h
# [5] = Unbound drug concentration in plasma (unknown origin) at 25 ng/ml measured after 24 hrs by standard equilibrium dialysis assay; type: ADME, cell-free
# How it was run: (§1)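 Standard equilibrium dialysis (6 kDa regenerated cellulose membrane): donor plasma spiked at 25 ng/mL, acceptor 0.9% saline, 24 h at 37 °C. Acetonitrile precipitation of plasma, methanol added to acceptor; LC–MS/MS with calibration curves in each medium; fraction bound corrected for volume shift; triplicate; itraconazole reference.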
# [6] = tested on: Plasmodium berghei; test: In vivo antiplasmodial activity against Plasmodium berghei infected mouse model assessed as mean survival time at 50 mg/kg, po treated 4 times measured at 96 hrs post infection by fluorescence-activated cell sorting (FACS) analysis (reference value: 4 days); type: functional
# [7] = Cmax in mouse infected with Plasmodium berghei at 3 mg/kg, po; type: ADME, organism-based; conditions: in vivo
# How it was run: (§2)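 Single oral dose to P. berghei-infected mice, 2 mice per dose group. Blood sampled at 1, 4 and 24 h post-dose as dried blood spots, plus a blank "0 h" reading. Spots diluted 1:5 (3, 10 mg/kg) or 1:10 (30 mg/kg), then quantified by LC–MS/MS against a whole-blood calibration of 1.56–800 ng/mL with QCs at three levels.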
# [8] = Plasma stability at 37 °C measured as remaining drug at 6 hrs sampled in triplicate (concentration 25 ng/mL 2 (TKK130)); type: ADME, cell-free; conditions: human, at 25 ng/mL, read-out: Stability
# How it was run: (§3)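 Fresh EDTA human plasma warmed to 37 °C, spiked to 25 ng/mL (0.5% methanol final), split into three fractions, shaken at 37 °C. Samples at 0, 2, 4, 6, 24, 48 h precipitated with ice-cold acetonitrile containing internal standard; LC–MS/MS. Recovery = analyte/IS area ratio relative to 0 h; triplicate.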
# [9] = tested on: Plasmodium falciparum; test: Antimalarial activity against Plasmodium falciparum K1 infected in human erythrocytes assessed as inhibition of parasite growth measured after 48 hrs incubation by [3H]hypoxanthine incorporation assay; type: functional, organism-based; conditions: K1, Erythrocyte
# [10] = tested on: Plasmodium falciparum; test: Induction of resistance development in Plasmodium falciparum Dd2 Pol delta at 2 x 10^7 initial inoculum per flask by single-step selection assay; type: functional, organism-based
# [11] = AUC (0 to t) in mouse infected with Plasmodium berghei at 3 mg/kg, po; type: ADME, organism-based; conditions: in vivo; how it was run: as §2
# [12] = tested on: Plasmodium falciparum; test: Antimalarial activity against Plasmodium falciparum Dd2 DDD107498 harboring PfeEF2 mutant infected in human erythrocytes assessed as inhibition of parasite growth measured after 72 hrs incubation by [3H]hypoxanthine incorporation assay; type: functional, organism-based; conditions: Dd2 DDD107498, Erythrocyte
# How it was run: (§4)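 Dd2 parent line, and mutants made from it by gene editing or drug selection. Growth inhibition measured by the 72 h [3H]hypoxanthine incorporation assay at Swiss TPH. Values are means of 2 independent biological replicates.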
# [13] = tested on: Plasmodium berghei; test: In vivo antiplasmodial activity against Plasmodium berghei infected mouse model assessed as curation rate at 30 mg/kg, po treated 4 times measured at 96 hrs post infection by fluorescence-activated cell sorting (FACS) analysis; type: functional
# [14] = tested on: Plasmodium falciparum; test: Antimalarial activity against Plasmodium falciparum Dd2 SJ557733 harboring Pfatp4-mutant infected in human erythrocytes assessed as inhibition of parasite growth measured after 72 hrs incubation by [3H]hypoxanthine incorporation assay; type: functional, organism-based; conditions: Dd2 SJ557733, Erythrocyte; how it was run: as §4
# [15] = tested on: Plasmodium berghei; test: In vivo antiplasmodial activity against Plasmodium berghei infected mouse model assessed as parasitemia suppression in blood at 10 mg/kg, po treated 4 times measured at 96 hrs post infection by fluorescence-activated cell sorting (FACS) analysis; type: functional
# [16] = tested on: Plasmodium falciparum; test: Antimalarial activity against chloroquine-sensitive Plasmodium falciparum 3D7 infected in erythrocytes measured after 3 days by HRP2-ELISA analysis; type: functional, organism-based; conditions: 3D7, Erythrocyte, 72 h
# [17] = tested on: Plasmodium falciparum; test: Antimalarial activity against multidrug-resistant Plasmodium falciparum Dd2 harboring pfcrt, pfmdr1, pfdhfr, pfdhps mutated loci assessed as inhibition of parasite growth incubated for 48 hrs by [3H]hypoxanthine incorporation assay; type: functional, organism-based
# [18] = tested on: Plasmodium falciparum; test: Antimalarial activity against Plasmodium falciparum Dd2 GNF156 harboring Pfcarl-mutant infected in human erythrocytes assessed as inhibition of parasite growth measured after 72 hrs incubation by [3H]hypoxanthine incorporation assay; type: functional, organism-based; conditions: Dd2 GNF156, Erythrocyte; how it was run: as §4
# [19] = tested on: Plasmodium berghei; test: In vivo antiplasmodial activity against Plasmodium berghei infected mouse model assessed as mean survival time at 30 mg/kg, po treated 4 times measured at 96 hrs post infection by fluorescence-activated cell sorting (FACS) analysis (reference value: 4 days); type: functional
# [20] = AUC (0 to t) in mouse infected with Plasmodium berghei at 10 mg/kg, po; type: ADME, organism-based; conditions: in vivo; how it was run: as §2
# [21] = tested on: Plasmodium falciparum; test: Induction of resistance development in Plasmodium falciparum Dd2 Pol delta at 2 x 10^9 initial inoculum per flask at 9 nM measured on day 4 by single-step selection assay; type: functional, organism-based
# [22] = tested on: Plasmodium falciparum; test: Antimalarial activity against chloroquine, sulfadoxine, and pyrimethamine-resistant Plasmodium falciparum Dd2 infected in erythrocyte assessed as reduction in number of viable parasites at 10 times IC50 concentration treated for 120 hrs followed by allowed to recover in drug-free medium for 28 days by HRP2-ELISA analysis; type: functional, organism-based
# [23] = Plasma protein binding in plasma (unknown origin) at 25 ng/ml measured after 24 hrs by standard equilibrium dialysis assay; type: ADME, cell-free; conditions: read-out: PPB (converted); how it was run: as §1
# [24] = Tmax in mouse infected with Plasmodium berghei at 10 mg/kg, po; type: ADME, organism-based; conditions: in vivo
# How it was run: (§5)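 Infected mice (n = 2 per dose) given a single oral dose of 3, 10 or 30 mg/kg; blood sampled as dried blood spots at 1, 4 and 24 h post-dose, diluted before LC–MS analysis against whole-blood dried-spot calibration (1.56–800 ng/mL) with QCs; tmax from concentration–time profiles.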
# [25] = tested on: Plasmodium falciparum; test: Antimalarial activity against wild type Plasmodium falciparum Dd2 infected in human erythrocytes assessed as inhibition of parasite growth measured after 72 hrs incubation by [3H]hypoxanthine incorporation assay; type: functional, organism-based; conditions: Dd2, Erythrocyte; how it was run: as §4
# [26] = Plasma stability at 37 °C measured as remaining drug at 48 hrs sampled in triplicate (concentration 25 ng/mL 2 (TKK130)); type: ADME, cell-free; conditions: human, at 25 ng/mL, read-out: Stability; how it was run: as §3
# [27] = Tmax in mouse infected with Plasmodium berghei at 3 mg/kg, po; type: ADME, organism-based; conditions: in vivo; how it was run: as §5
# [28] = Plasma stability at 37 °C measured as remaining drug at 2 hrs sampled in triplicate (concentration 25 ng/mL 2 (TKK130)); type: ADME, cell-free; conditions: human, at 25 ng/mL, read-out: Stability; how it was run: as §3
# [29] = tested on: Plasmodium falciparum; test: Antimalarial activity against Plasmodium falciparum NF54 infected in human erythrocytes assessed as inhibition of parasite growth measured after 48 hrs incubation by [3H]hypoxanthine incorporation assay; type: functional, organism-based; conditions: NF54, Erythrocyte
smiles,measurement,setting,value
Cl.N=C(CC(O)c1cc2c(F)cc(F)cc2c2cc(C(F)(F)F)ccc12)Nc1ccc(F)cc1 (centres undefined),Activity,[1],inactive
same,IC50,[2],11 nM
same,IC50 at 24 h,[3],47800 nM
same,IC50,[4],3 nM
same,Cp(f),[5],0.2%
same,MSD,[6],30 days
same,Cmax,[7],216 ng/mL
same,"remaining at 6 h, 25 ng/mL",[8],91.9%
same,IC50,[9],3 nM
same,Activity,[10],Active; No Resistant Parasites Generated
same,AUC(0-t),[11],3770 ng·h/mL
same,IC50,[12],16 nM
same,Activity,[13],100%
same,IC50,[14],11 nM
same,Activity,[15],99.9%
same,IC50,[16],2 nM
same,IC50,[17],172 nM
same,IC50,[18],7 nM
same,MSD,[19],30 days
same,AUC(0-t),[20],11600 ng·h/mL
same,Activity,[21],Active; No Subsequent Parasite Growth Observed
same,Activity,[22],Active
same,"fraction unbound at 24 h, 25 ng/ml",[23],< 0.002
same,Tmax,[24],4 h
same,IC50,[25],15 nM
same,"remaining at 48 h, 25 ng/mL",[26],59.4%
same,Tmax,[27],4 h
same,"remaining at 2 h, 25 ng/mL",[28],90.2%
same,IC50,[29],11 nM
